According to PubChem BioAssay:
Results filed as inconclusive are left out.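 How the source made its calls, unless noted: active means viability at or below 27.92% in each of two runs, the all-compound median minus 4 SD; inconclusive means no clear call, values can overlap the other calls; inactive means the rest.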

Experiments:
[1] = OD615 S. cerevisiae growth inhibition, permissive medium, pilot counter-assay, permissive growth control for S. cerevisiae lifespan shortening project (AID 705;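 active means growth inhibition above 25% in both replicates, a cutoff set 3 SD above the mean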); settings: OD615, 24 h, at 10 µM, stronger effect = higher value
In short: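 assay system = Saccharomyces cerevisiae strain carrying genetically modified DeaD replicative-lifespan system | technique = absorbance (optical density) at 615 nm | buffer or medium = permissive raffinose/galactose medium | timing = cells pre-grown 4 h, then 24 h compound exposure, 30 °C humidified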

[2] = Restrictive medium S. cerevisiae growth inhibition, OD615, pilot screen of yeast lifespan reduction project, restrictive growth control (AID 706;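 active means growth inhibition above a set limit, 3 SD over mean compound inhibition, in both replicates, cut at about 43% in these data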;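 further: modified DeaD lifespan yeast strain shifted to restrictive glucose medium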); settings: OD615, 48 h, at 10 µM, stronger effect = higher value
In short: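 System: modified S. cerevisiae. Buffer or medium: CSMM-D glucose medium. Incubation: 4 h pre-growth plus 48 h compound exposure, 30 °C. Detection: absorbance (optical density) measured at 615 nm.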

[3] = viability gain of MRP-1-high H69AR cells under doxorubicin, pilot screen, MRP-1 activator project, CellTiter-Glo, duplicate (AID 807;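 active means viability increase at or above a cutoff of the median across tested compounds plus 3 SD, cut at about 8.5% in these data, passing the limit was not always enough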;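 further: compound pretreatment 18-22 h then 72 h combined with doxorubicin; 0% = doxorubicin alone and 100% = vehicle without doxorubicin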); settings: H69AR viability with doxorubicin, CellTiter-Glo luminescence; at 10 µM; stronger effect = higher value
[4] = growth suppression of beta-catenin knockout HCT116, pilot screen, human colon tumor cells (AID 823;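 active means cell viability at or below a set limit in both duplicate runs, the limit being the all-compound median minus 4 SD, cut at about 23% in these data, passing the limit was not always enough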;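 further: 0% = wells killed by 20 µM Hyamine and 100% = untreated DMSO cell wells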); settings: CellTiter-Glo, 60 h, at 10 µM, stronger effect = lower value
[5] = growth suppression of PTEN-deleted HCT116, pilot screen, cell-based, HCT116 clonal line, CellTiter-Glo (AID 824); settings: 60 h, at 10 µM, stronger effect = lower value;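 further: 0% = 20 µM Hyamine control and 100% = vehicle cell control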
[6] = inhibitors of the yeast RAM network, pilot screen, dse1pr::URA3 reporter, 5-FOA selection (AID 869;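 active means inhibition over a set limit, the all-compound mean plus 3 SD, in both replicate runs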;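 further: 0% = DMSO wells with no growth and 100% = 10 µM 1-NA-PP1 with full growth; RAM network block rescues cells from 5-FOA so hits raise OD615 growth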); settings: S. cerevisiae dse1pr::URA3 5-FOA growth, OD615, 2 d; at 10 µM; stronger effect = higher value; strain carries analog-sensitive mutant Cbk1 kinase
[7] = RAM signaling pathway blockade in yeast – S. cerevisiae, Pdr1DBD-CYC8 efflux-inhibited sensitized strain, primary screen (AID 1298;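 active means RAM network inhibition above 8.4% in each of two replicates, 3 SD over the compound average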;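 further: 0% = DMSO untreated cells without growth and 100% = 10 µM 1-NA-PP1 full growth; higher means more yeast growth rescued from 5-FOA killing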); settings: S. cerevisiae cbk1-as DSE1-URA3 strain, 5-FOA growth OD615, 2 d; at 50 µM; stronger effect = higher value

CCOC(=O)Cc1csc(NC(=O)CN2C(=O)c3ccccc3S2(=O)=O)n1
inactive: growth inhibition [1] -8.36% | growth inhibition [2] -15% | viability increase [3] -2.2% | viability [4] 96.9% | viability [5] 101% | inhibition [6] 3.63% | RAM network inhibition [7] 5.65%

COc1ccc(CN2CCN(C(=O)c3cccs3)CC2)cc1Br
inactive: growth inhibition [1] -11.5% | growth inhibition [2] -13.4% | viability increase [3] -1.27% | viability [4] 85.4% | viability [5] 87.9% | inhibition [6] 0.72% | RAM network inhibition [7] 2.53%

Cc1cc(C(C)(C)C)oc1C(=O)Nc1ccc(CC(=O)O)cc1
inactive: growth inhibition [1] -5.71% | growth inhibition [2] 6.31% | viability increase [3] 1.52% | viability [4] 100% | viability [5] 98.9% | inhibition [6] 1.31% | RAM network inhibition [7] 3.99%

COc1ccc(S(=O)(=O)NCCN2CCOCC2)c2ccccc12
inactive: growth inhibition [1] -1.53% | growth inhibition [2] -2.08% | viability increase [3] -1.32% | viability [4] 101% | viability [5] 95.1% | inhibition [6] -0.495% | RAM network inhibition [7] 1.53%

CCCc1nc(SCc2ccccn2)c2c(=O)n(C)c(=O)n(C)c2n1
inactive: growth inhibition [1] -3.14% | growth inhibition [2] -0.14% | viability increase [3] 1.81% | viability [4] 83.4% | viability [5] 85.4% | inhibition [6] 1.61% | RAM network inhibition [7] 5.45%

CCCn1c(CN(Cc2ccccc2)Cc2ccccc2)nc2c1c(=O)n(C)c(=O)n2C
inactive: growth inhibition [1] -1.94% | growth inhibition [2] -8.84% | viability increase [3] 0.21% | viability [4] 69.2% | viability [5] 59.7% | inhibition [6] 1.22% | RAM network inhibition [7] 8.87%

Cc1cccc(N(C)c2cc(C)nc3ncnn23)c1
inactive: growth inhibition [1] 2.75% | growth inhibition [2] 3.99% | viability increase [3] -1.19% | viability [4] 97.3% | viability [5] 99.6% | inhibition [6] 0.99% | RAM network inhibition [7] 4.73%

CC(c1cccnc1)N(CCN(C)C)C(=O)Nc1ccc(Cl)c(Cl)c1 (configuration not stated)
inactive: growth inhibition [1] -5.64% | growth inhibition [2] -0.46% | viability increase [3] -3.34% | viability [4] 88.9% | viability [5] 84.4% | inhibition [6] 1.33% | RAM network inhibition [7] 5.39%

CC(=O)N1CCC(C(=O)Nc2ccccc2)(N(Cc2ccccc2)C(=O)c2cccnc2)CC1
inactive: growth inhibition [1] -2.38% | growth inhibition [2] 4.33% | viability increase [3] -0.15% | viability [4] 95.7% | viability [5] 86.7% | inhibition [6] 1.47% | RAM network inhibition [7] -1.39%

CN(Cc1ccccc1)C(=O)COC(=O)c1ccc2c(c1)OCO2
inactive: growth inhibition [1] -6.52% | growth inhibition [2] -18.6% | viability increase [3] 0.42% | viability [4] 101% | viability [5] 104% | inhibition [6] 0.11% | RAM network inhibition [7] 0.88%

CCOC(=O)Cc1csc(NC(=O)Nc2ccccc2)n1
inactive: growth inhibition [1] -11.8% | growth inhibition [2] -12.1% | viability increase [3] -0.81% | viability [4] 53.2% | viability [5] 53.2% | inhibition [6] 0.665% | RAM network inhibition [7] 4.19%

Oc1ccc(-c2nc3cnccn3c2Nc2ccc3c(c2)OCCO3)cc1
inactive: growth inhibition [1] 2% | growth inhibition [2] 6.18% | viability increase [3] -6.18% | viability [4] 83.7% | viability [5] 83.8% | inhibition [6] 1.58% | RAM network inhibition [7] 7.64%

CCN1C(=O)CSc2ccc(C(=O)OC)cc21
inactive: growth inhibition [1] -6.5% | growth inhibition [2] -12.7% | viability increase [3] -1.33% | viability [4] 95.6% | viability [5] 90.3% | inhibition [6] 1.39% | RAM network inhibition [7] -0.69%

CCOC(=O)c1c(CC(C)C)csc1NC=O
inactive: growth inhibition [1] -4.46% | growth inhibition [2] -33.1% | viability increase [3] -1.84% | viability [4] 81.8% | viability [5] 80.1% | inhibition [6] 1.18% | RAM network inhibition [7] 0.88%

COC(=O)C1=C(C)N(Cc2cccnc2)C(=O)C1
inactive: growth inhibition [1] -10.7% | growth inhibition [2] -8.8% | viability increase [3] -1.77% | viability [4] 98.7% | viability [5] 102% | inhibition [6] 2.84% | RAM network inhibition [7] 5.02%

O=C(Cn1c(NCCCO)nc2ccccc21)c1cccs1
inactive: growth inhibition [1] -5.45% | growth inhibition [2] -2.54% | viability increase [3] -1.98% | viability [4] 110% | viability [5] 91.7% | inhibition [6] 2.46% | RAM network inhibition [7] 0.62%

CCOC(=O)c1c(C)n(C)c2ccc(OCC(O)CN3CCCCCC3)cc12 (configuration not stated)
inactive: growth inhibition [1] -0.855% | growth inhibition [2] -3.17% | viability increase [3] -5.4% | viability [4] 61.5% | viability [5] 62.5% | inhibition [6] 0.77% | RAM network inhibition [7] 2.14%

COCCCNc1oc(-c2ccccc2F)nc1C#N
inactive: growth inhibition [1] -13.2% | growth inhibition [2] -15.9% | viability increase [3] 2.02% | viability [4] 105% | viability [5] 97.2% | inhibition [6] -0.74% | RAM network inhibition [7] 0.89%

COc1cccc(C2C(C(=O)c3ccco3)=C(O)C(=O)N2CCCN2CCOCC2)c1OC (configuration not stated)
inactive: growth inhibition [1] -8.82% | growth inhibition [2] -0.75% | viability increase [3] -3.37% | viability [4] 102% | viability [5] 93.5% | inhibition [6] 1.02% | RAM network inhibition [7] 6.98%

COc1ccccc1S(=O)Cc1ccc(C(=O)NC2CCCC2)o1 (configuration not stated)
inactive: growth inhibition [1] 4.5% | growth inhibition [2] 4.6% | viability increase [3] -2.33% | viability [4] 107% | viability [5] 101% | inhibition [6] 0.395% | RAM network inhibition [7] 3.24%

CCOc1ccc(-n2c(SCC(=O)Nc3ccc4c(c3)OCO4)nc3c(c2=O)SCC3)cc1
inactive: growth inhibition [1] 3.25% | growth inhibition [2] -5.91% | viability increase [3] -1.65% | viability [4] 92.5% | viability [5] 86.5% | inhibition [6] 1.83% | RAM network inhibition [7] 4.16%

CCOC(=O)C(C)Sc1nc2c(c(=O)[nH]c(=O)n2C)n1Cc1ccc(Cl)cc1 (configuration not stated)
inactive: growth inhibition [1] -3.52% | growth inhibition [2] 1.73% | viability increase [3] -4.04% | viability [4] 92.6% | viability [5] 91.6% | inhibition [6] -0.265% | RAM network inhibition [7] 2.79%

Cc1ccc(C(=O)NCc2ccco2)cc1S(=O)(=O)N1CCCCC1
inactive: growth inhibition [1] -11.6% | growth inhibition [2] -5.65% | viability increase [3] -5.21% | viability [4] 82.9% | viability [5] 85.5% | inhibition [6] 3% | RAM network inhibition [7] 6.81%

NS(=O)(=O)c1ccc(CCNC(=O)C2CCCN(S(=O)(=O)c3cccnc3)C2)cc1 (configuration not stated)
inactive: growth inhibition [1] -8.75% | growth inhibition [2] -8.71% | viability increase [3] -0.63% | viability [4] 108% | viability [5] 97.7% | inhibition [6] 1.63% | RAM network inhibition [7] 5.27%

CC1=C(C(=O)OC(C)C)C(c2c[nH]c3ccccc23)n2ncnc2N1 (configuration not stated)
inactive: growth inhibition [1] -5.16% | growth inhibition [2] -3.17% | viability increase [3] -1.69% | viability [4] 105% | viability [5] 97.1% | inhibition [6] 2.2% | RAM network inhibition [7] -0.16%

O=C(CSc1ccc2nnc(-c3ccc(F)cc3)n2n1)N1CCOCC1
inactive: growth inhibition [1] -5.25% | growth inhibition [2] -2.17% | viability increase [3] -2.97% | viability [4] 105% | viability [5] 96.6% | inhibition [6] 0.08% | RAM network inhibition [7] 0.47%

Cc1ccc2c(c1)c1c(n2CC(O)Cn2c(C)nc3ccccc32)C(=O)CCC1 (configuration not stated)
inactive: growth inhibition [1] -7.12% | growth inhibition [2] -1.9% | viability increase [3] -0.7% | viability [4] 59.2% | viability [5] 62.2% | inhibition [6] 2.33% | RAM network inhibition [7] 7.19%

CCOc1ccc(N(CC(=O)O)S(=O)(=O)c2cccnc2)cc1
inactive: growth inhibition [1] -0.125% | growth inhibition [2] -2.17% | viability increase [3] 1.18% | viability [4] 94.4% | viability [5] 102% | inhibition [6] -0.27% | RAM network inhibition [7] 7.23%

CCOC(=O)c1ccc(N2C(=O)CC(C3CCCO3)C2=O)cc1 (configuration not stated)
inactive: growth inhibition [1] 4.47% | growth inhibition [2] 1.21% | viability increase [3] -2.28% | viability [4] 101% | viability [5] 94.3% | inhibition [6] 0.84% | RAM network inhibition [7] 2.15%

COc1ccc(NS(=O)(=O)c2ccc(NS(=O)(=O)c3ccc(C)cc3)cc2)nn1
inactive: growth inhibition [1] -13.5% | growth inhibition [2] -7.58% | viability increase [3] 1.15% | viability [4] 92.9% | viability [5] 96.8% | inhibition [6] 2.95% | RAM network inhibition [7] 4.16%

Cc1ccccc1-n1nc(-c2ccc(N)cc2)cc1N
inactive: growth inhibition [1] 3.39% | growth inhibition [2] 2.1% | viability increase [3] -2.52% | viability [4] 101% | viability [5] 94.7% | inhibition [6] 0.8% | RAM network inhibition [7] 2.8%

CCOc1ccccc1C(=O)NC1CCN(Cc2nnnn2C2CCCC2)CC1
inactive: growth inhibition [1] -6.12% | growth inhibition [2] -7.94% | viability increase [3] -1.67% | viability [4] 102% | viability [5] 98.9% | inhibition [6] 0.9% | RAM network inhibition [7] 1.76%

O=C(C1CCC(CNc2c(N3CCCCC3)c(=O)c2=O)CC1)N1CCN(c2ccccn2)CC1 (configuration not stated)
inactive: growth inhibition [1] -4.55% | growth inhibition [2] -1.08% | viability increase [3] -0.36% | viability [4] 102% | viability [5] 99.1% | inhibition [6] -0.5% | RAM network inhibition [7] 4.92%

CCOC(=O)CN1CC23C=CC(O2)C(C(=O)NCc2ccccc2OC)C3C1=O (configuration not stated)
inactive: growth inhibition [1] 1.34% | growth inhibition [2] 8.84% | viability increase [3] -3.18% | viability [4] 103% | viability [5] 102% | inhibition [6] 2.3% | RAM network inhibition [7] 0.15%

COc1ccc(N(CC(=O)N2CCN(C)CC2)S(C)(=O)=O)cc1OC
inactive: growth inhibition [1] -12% | growth inhibition [2] -9.76% | viability increase [3] -0.37% | viability [4] 90.8% | viability [5] 97.5% | inhibition [6] 0.64% | RAM network inhibition [7] 6.2%

NC(=O)C1(S(=O)(=O)c2ccccc2)CCCCC1
inactive: growth inhibition [1] -0.22% | growth inhibition [2] -4.29% | viability increase [3] -1.06% | viability [4] 97.8% | viability [5] 96.7% | inhibition [6] 1.43% | RAM network inhibition [7] 4.97%
